Assay [1] is filed under the species Rattus norvegicus. Nature of the assay: Positive allosteric modulation of AMPA receptor in rat embryonic hippocampal neurons assessed as concentration required to double glutamate-induced steady-state current by patch clamp electrophysiology assay. The following applies: Hippocampus. (In general: In patch-clamp work, channel activity is measured electrically.)

The species entered for assay [2] is Rattus norvegicus. Nature of the assay: Positive allosteric modulation of AMPA receptor in rat hippocampal slices assessed as increase of fEPSP-induced current amplitude at 30 uM. It is filed as tissue-based. The settings on record: Hippocampus. A digest of the protocol:
(§1)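 Field recordings in in vitro hippocampal slices. Result is the percent rise in fEPSP amplitude, measured at the stated compound concentration.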

A short description of assay [3]: Displacement of [3H]-AMPAKINE from AMPA receptor in rat forebrain cell membranes. More on the design: species or system Membrane. For orientation: Loss of bound radioactivity is the signal in a displacement assay; it reports binding, not function.
The species named for assay [4] is Rattus norvegicus. Description: Positive allosteric modulation of AMPA receptor in rat hippocampal slices assessed as increase of fEPSP-induced current amplitude at 10 uM. It is filed as tissue-based. The following applies: Hippocampus. A digest of the protocol: as §1
The species entered for assay [5] is Rattus norvegicus. Description: Positive allosteric modulation of AMPA receptor in rat hippocampal slices assessed as increase of fEPSP-induced current amplitude at 3 uM. It is filed as tissue-based. The settings on record: Hippocampus. In short, it runs like this:
as §1

Assay [6] is filed under the species Rattus norvegicus. Nature of the assay: Positive allosteric modulation of AMPA receptor in rat hippocampal slices assessed as increase of fEPSP-induced current amplitude at 1 uM. It is filed as tissue-based. The settings on record: Hippocampus. A digest of the protocol:
as §1

The species named for assay [7] is Rattus norvegicus. Description: Positive allosteric modulation of AMPA receptor in rat hippocampal slices assessed as increase of fEPSP-induced current amplitude at 0.3 uM. Format: tissue-based. The following applies: Hippocampus. In short, it runs like this: as §1
The species entered for assay [8] is Rattus norvegicus. Description: Ratio of compound to CX614 for AMPA receptor in rat embryonic hippocampal neurons assessed as concentration required to double glutamate-induced steady-state current. The following applies: Hippocampus.

Data on 32 compounds can be found in ChEMBL document CHEMBL1795275, “Substituted benzoxazinones as potent positive allosteric AMPA receptor modulators: part II” (Bioorg Med Chem Lett, 2011).

For orientation: Ki means the equilibrium dissociation constant of an inhibitor or competing ligand from its target. High values mean weaker binding, low ones tighter binding. For `O=C1c2cc3c(cc2OCN1CCc1cccc(Cl)c1)C(=O)N1CCCC1O3` (stereo not drawn), the CD in assay [1] came out at 0.02 µM. In addition, in assay [2], the Activity was determined as 7%. Besides, the affinity in assay [3] corresponds to a Ki of 1.8 µM.

For the compound `O=C1c2cc3c(cc2OCN1CCc1cccc(C(F)(F)F)c1)C(=O)N1CCCC1O3` (stereo not drawn), the CD in assay [1] was determined as 0.2 µM. The Activity in assay [2] is 1%. The compound also had a Ki in assay [3] of 2.5 µM.

On to `CN(CCCN1COc2cc3c(cc2C1=O)OC1CCCN1C3=O)S(C)(=O)=O` (stereo not drawn), for which the CD in assay [1] was determined as 0.33 µM. In assay [4], the Activity stood at 9%. The affinity in assay [3], expressed as Ki, was 34 µM.

Turning to `O=C1c2cc3c(cc2OCN1CCc1ccncc1)C(=O)N1CCCC1O3` (stereo not drawn), the CD in assay [1] came out at 0.24 µM. Moreover, the Activity was 15% in assay [4] and 3% in assay [5]. In assay [3], this compound registered a Ki of 43 µM.

For the compound `O=C1c2cc3c(cc2OCN1CCc1ccc(F)cc1)C(=O)N1CCCC1O3` (stereo not drawn), the CD in assay [1] was 1.2 µM. The Activity in assay [2] amounted to 6%.

With `NC(=S)c1cccc(CCN2COc3cc4c(cc3C2=O)OC2CCCN2C4=O)c1` (stereo not drawn), the CD in assay [1] was determined as 0.4 µM. Besides, the Activity in assay [4] turned out to be 5%.

Take `N#CCCN1COc2cc3c(cc2C1=O)OC1CCCN1C3=O` (stereo not drawn): the CD in assay [1] is 0.6 µM. Also, the Activity in assay [4] came to 19%. The same compound came in with a Ki in assay [3] of 11 µM.

For the compound `O=C1c2cc3c(cc2OCN1CCn1ccnc1)C(=O)N1CCCC1O3` (stereo not drawn), the CD in assay [1] stood at 0.05 µM. Further, the Activity in assay [4] came to 38%. In assay [3], this compound had a Ki of 6.6 µM.

For `O=C1c2cc3c(cc2OCN1CCn1cc(Cl)cn1)C(=O)N1CCCC1O3` (stereo not drawn), the CD in assay [1] was 0.0037 µM. Moreover, in assay [6], the Activity turned out to be 23%. Moreover, the affinity in assay [3] corresponds to a Ki of 0.33 µM.

In the case of `COCCN1COc2cc3c(cc2C1=O)OC1CCCN1C3=O` (stereo not drawn), the CD in assay [1] is 1.2 µM. The Activity in assay [4] stood at 14%. This compound came in with a Ki in assay [3] of 41 µM.

Consider `N#CNCCN1COc2cc3c(cc2C1=O)OC1CCCN1C3=O` (stereo not drawn), for which the CD in assay [1] turned out to be 1.8 µM. Besides, in assay [4], the Activity came out at 2%. The same compound showed a Ki in assay [3] of 51 µM.

In the case of `O=C1c2cc3c(cc2OCN1CCn1ccnn1)C(=O)N1CCCC1O3` (stereo not drawn), in assay [1], the CD came out at 0.16 µM. Further, the Activity in assay [6] is 8%. Besides, the Ki in assay [3] came to 5.1 µM.

In the case of `O=C1c2cc3c(cc2OCN1CCc1ccccn1)C(=O)N1CCCC1O3` (stereo not drawn), the CD in assay [1] worked out at 0.6 µM. Moreover, in assay [2], the Activity amounted to 15%. This compound also showed a Ki in assay [3] of 130 µM.

Consider `CSCCN1COc2cc3c(cc2C1=O)OC1CCCN1C3=O` (stereo not drawn), for which the CD in assay [1] was determined as 0.29 µM. Also, the Activity in assay [5] was determined as 12%. In addition, the inhibitory constant (Ki) in assay [3] worked out at 17 µM.

Turning to `O=C1c2cc3c(cc2OCN1CCn1cnc([N+](=O)[O-])c1)C(=O)N1CCCC1O3` (stereo not drawn), in assay [1], the CD is 0.0007 µM. For the same compound, the Activity in assay [7] is 19%. In assay [3], this compound had an inhibition constant (Ki) of 0.06 µM. For the same compound, the Ratio in assay [8] was 3000.

Turning to `N#CCCCCN1COc2cc3c(cc2C1=O)OC1CCCN1C3=O` (stereo not drawn), the CD in assay [1] worked out at 0.11 µM. Further, the Activity in assay [4] worked out at 22%. In addition, the Ki in assay [3] turned out to be 4.5 µM.

On to `O=C1c2cc3c(cc2OCN1CCc1cccnc1)C(=O)N1CCCC1O3` (stereo not drawn), for which the CD in assay [1] stood at 0.2 µM. For the same compound, the Activity in assay [5] stood at 15%. Besides, the Ki in assay [3] stood at 6.6 µM.

As for `O=C1c2cc3c(cc2OCN1CCc1cc(F)cc(F)c1)C(=O)N1CCCC1O3` (stereo not drawn), the CD in assay [1] is 0.005 µM. For the same compound, the Activity in assay [5] came to 16%. In assay [3], this compound registered an inhibition constant (Ki) of 0.3 µM. In addition, in assay [8], the Ratio worked out at 460.

Consider `N#Cc1ccnn1CCN1COc2cc3c(cc2C1=O)OC1CCCN1C3=O` (stereo not drawn), for which, in assay [1], the CD amounted to 0.045 µM. Besides, the Activity in assay [5] is 16%. The Ki in assay [3] was 22 µM.

On to `CS(=O)(=O)CCN1COc2cc3c(cc2C1=O)OC1CCCN1C3=O` (stereo not drawn), for which the CD in assay [1] was found to be 0.32 µM. In addition, in assay [5], the Activity turned out to be 6%. The same compound had a Ki in assay [3] of 20 µM.

With `N#Cc1cccc(CCN2COc3cc4c(cc3C2=O)OC2CCCN2C4=O)c1` (stereo not drawn), the CD in assay [1] was 0.027 µM. Moreover, in assay [5], the Activity is 16%. Also, the Ki in assay [3] amounted to 3 µM.

Turning to `N#CCCCN1COc2cc3c(cc2C1=O)OC1CCCN1C3=O` (stereo not drawn), the CD in assay [1] was found to be 0.05 µM. Further, the Activity in assay [5] came to 11%. The compound further came in with a Ki in assay [3] of 6.8 µM.

On to `O=C1c2cc3c(cc2OCN1CCc1ccon1)C(=O)N1CCCC1O3` (stereo not drawn), for which the CD in assay [1] worked out at 0.4 µM. Besides, the Activity in assay [5] was determined as 4%. Besides, the affinity in assay [3] corresponds to a Ki of 41 µM.

On to `O=C1c2cc3c(cc2OCN1CCc1ccccc1)C(=O)N1CCCC1O3` (stereo not drawn), for which the CD in assay [1] amounted to 0.25 µM. In addition, the Activity in assay [5] was determined as 3%; in assay [2] it was 19%. For the same compound, the Ki in assay [3] was found to be 7.9 µM.

Turning to `N#Cc1ccn(CCN2COc3cc4c(cc3C2=O)OC2CCCN2C4=O)n1` (stereo not drawn), the CD in assay [1] was determined as 0.1 µM. For the same compound, in assay [5], the Activity stood at 10%. The compound further displayed a Ki in assay [3] of 18 µM.

Consider `N#Cc1cnn(CCN2COc3cc4c(cc3C2=O)OC2CCCN2C4=O)c1` (stereo not drawn), for which the CD in assay [1] is 0.04 µM. The Activity in assay [5] came to 29%. The same compound returned a Ki in assay [3] of 1 µM.

In the case of `O=C1c2cc3c(cc2OCN1CCn1cncn1)C(=O)N1CCCC1O3` (stereo not drawn), the CD in assay [1] turned out to be 0.063 µM. The Activity in assay [5] worked out at 31%. Besides, the affinity in assay [3] corresponds to a Ki of 2.1 µM.

Consider `NC(=O)CCN1COc2cc3c(cc2C1=O)OC1CCCN1C3=O` (stereo not drawn), for which the CD in assay [1] amounted to 1.1 µM. Also, the Activity in assay [2] is 6%. Moreover, affinity in assay [3] was put at a Ki of 51 µM.

With `N#CCN1COc2cc3c(cc2C1=O)OC1CCCN1C3=O` (stereo not drawn), the CD in assay [1] was found to be 0.5 µM. Moreover, in assay [4], the Activity was found to be 10%. This compound also displayed a Ki in assay [3] of 17 µM.

In the case of `CN(CCN1COc2cc3c(cc2C1=O)OC1CCCN1C3=O)S(C)(=O)=O` (stereo not drawn), in assay [1], the CD is 0.38 µM. Also, the Activity in assay [4] is 8%. The compound further showed a Ki in assay [3] of 31 µM.

As for `O=C1c2cc3c(cc2OCN1CCn1cc([N+](=O)[O-])cn1)C(=O)N1CCCC1O3` (stereo not drawn), in assay [1], the CD is 0.0065 µM. Also, in assay [6], the Activity is 29%. Affinity in assay [3] was put at a Ki of 0.24 µM.

Regarding `CCN1COc2cc3c(cc2C1=O)OC1CCCN1C3=O` (stereo not drawn), the CD in assay [1] turned out to be 0.2 µM. For the same compound, the Activity in assay [4] was 17%. Besides, in assay [3], the affinity, expressed as Ki, was 20 µM.
